ChEMBL document CHEMBL5252513, “Identification of a Benzoisoxazoloazepine Inhibitor (CPI-0610) of the Bromodomain and Extra-Terminal (BET) Family as a Candidate for Human Clinical Trials” (J Med Chem, 2016)
Active and inactive are the calls of the source. The calls are words filed in the database; no cut-off is given here.

Experiments:
[1] = target: Histone acetyltransferase KAT2B (Homo sapiens, UniProt Q92831); assay: Displacement of biotinylated JQ1 from PCAF bromodomain (unknown origin) incubated for 20 mins by AlphaLISA assay
MV4-11 [2] = assay: Antitumor activity against human MV4-11 cells xenografted in BALB/c mouse assessed as tumor growth inhibition at 30 mg/kg,po QD for 28 days; assay type: functional; settings: MV4-11, 672 h, time 28 day, read-out: TGI
How it was run: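 Single-agent efficacy in MV-4-11 AML mouse xenograft. Tumor volume (mm3) and percent body-weight change were tracked over the treatment days.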

[3] = Cmax in dog at 2.5 mg/kg,po; assay type: ADME, organism-based, Canis lupus familiaris; parameters: dose 2.5 mg/kg, route po; settings: in vivo
[4] = Toxicity in dog assessed as to mild to moderate hyperglycemia at 2 to 6 mg/kg,po QD consecutive for 14 days followed by 2 weeks recovery period; assay type: organism-based, Canis lupus familiaris; settings: in vivo, 336 h, dose 2-6 mg/kg, time 14 day
How it was run: (§1)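 Oral suspension given once daily for 14 consecutive days (rat 2, 6, 20 mg/kg; dog 2, 4, 6 mg/kg) in dose range-finding and GLP repeat-dose studies, GLP arms with an added 2-week recovery period; histopathology and clinical pathology findings recorded.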

[5] = AUC (0 to infinity) in mouse at 30 mg/kg,po; assay type: ADME, organism-based; parameters: dose 30 mg/kg, route po; settings: in vivo
[6] = Tmax in mouse at 10 mg/kg,sc; assay type: ADME, organism-based; settings: in vivo
[7] = Total clearance in dog at 0.5 mg/kg,iv; assay type: ADME, organism-based, Canis lupus familiaris; settings: in vivo
[8] = Unbound Cmax in human patient with progression lymphoma at 300 mg,po QD consecutively for 14 days; assay type: ADME; settings: in vivo, 336 h, time 14 day
How it was run: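 Oral dosing in patients with hematologic malignancies, cycles at escalating doses; 300 mg cohort sampled at day 14. Unbound Cmax = free fraction × Cmax.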

[9] = Protein binding in mouse plasma; assay type: ADME, cell-free; settings: read-out: PPB (converted)
[10] = Toxicity in dog assessed as GI mucosal ulceration at 2 to 6 mg/kg,po QD consecutive for 14 days followed by 2 weeks recovery period; assay type: organism-based, Canis lupus familiaris; settings: in vivo, 336 h, dose 2-6 mg/kg, time 14 day; how it was run: as §1
[11] = target: Bromodomain-containing protein 8 (Homo sapiens, UniProt Q9H0E9); assay: Displacement of biotinylated JQ1 from BRD8 bromodomain (unknown origin) incubated for 20 mins by AlphaLISA assay
[12] = AUC (0 to 24 hrs) in human patient with progression lymphoma at 300 mg,po QD and measured after 24 hrs; assay type: ADME; parameters: time 24 hrs, dose 300 mg, route po; settings: in vivo
How it was run: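 Phase I trial in patients with hematologic malignancies, oral dosing once daily with escalating cohorts; values are from the 300 mg dose on day 14. AUC0-24 was taken as exposure over 24 h. Apparent clearance was calculated as Dose/AUC0-24.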

[13] = Toxicity against BALB/c mouse plasma xenografted with human MV4-11 cells assessed as body weight loss at 30 mg/kg,po BID for 28 days; assay type: organism-based; settings: in vivo, 672 h, time 28 day
How it was run: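 Body weight change (%) followed in MV-4-11 AML mouse xenograft during 28 days of oral single-agent dosing (30 mg/kg once or twice daily, 60 mg/kg once daily), vehicle PO BID as control.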

[14] = Toxicity in rat assessed as degeneration of testicular seminiferous epithelium at 2 to 20 mg/kg,po QD consecutive for 14 days followed by 2 weeks recovery period; assay type: organism-based; settings: in vivo, 336 h, dose 2-20 mg/kg, time 14 day; how it was run: as §1
[15] = Unbound clearance in rat at 1 mg/kg,iv; assay type: ADME, organism-based; settings: in vivo
[16] = target: SWI/SNF-related matrix-associated actin-dependent regulator of chromatin subfamily A member 4 (Homo sapiens, UniProt P51532); assay: Binding affinity to BRG1 bromodomain (unknown origin) incubated for 60 mins by TR-FRET assay
[17] = target: T1, Transcription intermediary factor 1-alpha (Homo sapiens, UniProt O15164); assay: Displacement of biotinylated JQ1 from TRIM24 bromodomain (unknown origin) incubated for 20 mins by AlphaLISA assay
T1 sequence (O15164 whole entry): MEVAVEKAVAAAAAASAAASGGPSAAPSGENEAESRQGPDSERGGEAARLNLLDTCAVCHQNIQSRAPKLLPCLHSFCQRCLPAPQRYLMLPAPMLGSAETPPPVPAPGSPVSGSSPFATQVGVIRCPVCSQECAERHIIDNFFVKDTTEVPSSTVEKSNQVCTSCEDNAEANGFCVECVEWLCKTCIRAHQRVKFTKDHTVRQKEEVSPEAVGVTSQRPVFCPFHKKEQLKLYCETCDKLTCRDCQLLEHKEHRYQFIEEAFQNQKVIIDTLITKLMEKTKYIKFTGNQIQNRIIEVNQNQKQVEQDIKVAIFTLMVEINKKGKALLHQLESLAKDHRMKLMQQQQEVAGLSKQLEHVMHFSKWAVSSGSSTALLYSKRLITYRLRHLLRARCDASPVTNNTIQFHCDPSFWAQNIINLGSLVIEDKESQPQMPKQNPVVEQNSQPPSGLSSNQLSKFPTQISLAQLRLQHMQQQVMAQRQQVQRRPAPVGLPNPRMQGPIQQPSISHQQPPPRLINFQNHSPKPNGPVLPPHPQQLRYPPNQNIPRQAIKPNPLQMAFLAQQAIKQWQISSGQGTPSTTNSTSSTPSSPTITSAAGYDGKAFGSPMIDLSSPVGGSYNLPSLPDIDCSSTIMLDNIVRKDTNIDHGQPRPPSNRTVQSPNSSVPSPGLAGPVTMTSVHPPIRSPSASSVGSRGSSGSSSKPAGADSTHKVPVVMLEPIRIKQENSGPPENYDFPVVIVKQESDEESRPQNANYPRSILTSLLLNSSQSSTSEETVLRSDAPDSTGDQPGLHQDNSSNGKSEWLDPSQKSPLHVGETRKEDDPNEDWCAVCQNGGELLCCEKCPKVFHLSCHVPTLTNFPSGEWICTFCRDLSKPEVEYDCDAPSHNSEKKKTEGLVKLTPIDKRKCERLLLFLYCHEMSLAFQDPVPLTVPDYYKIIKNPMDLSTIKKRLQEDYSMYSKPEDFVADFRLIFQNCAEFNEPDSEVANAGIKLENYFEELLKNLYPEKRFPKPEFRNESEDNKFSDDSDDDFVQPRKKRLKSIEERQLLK

MV4-11 [18] = assay: In vivo inhibition of BRD4 in human MV4-11 cells xenografted in BALB/c mouse assessed as reduction in cellular MYC mRNA expression level in plasma at 15 mg/kg,sc BID and measured for 8 to 12 hrs by PCR anlaysis; assay type: functional, organism-based; settings: time 8-12 hrs
How it was run: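 Pharmacodynamic study in MV-4-11 AML mouse xenograft. Dosing was 15 mg/kg subcutaneous twice daily. At 4, 8 and 12 h after the second dose, MYC mRNA was measured against vehicle, and compound levels were measured in plasma and tumor. Free plasma concentration was estimated alongside total levels.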

[19] = Volume of distribution at steady state in dog at 0.5 mg/kg,iv; assay type: ADME, organism-based, Canis lupus familiaris; settings: in vivo, read-out: Vdss
[20] = target: T1, Transcription intermediary factor 1-alpha; assay: Binding affinity to TRIM24 bromodomain (unknown origin) incubated for 60 mins by TR-FRET assay
[21] = Intrinsic clearance in dog liver microsomes; assay type: ADME, Canis lupus familiaris, Microsome; settings: read-out: CLH
[22] = Toxicity in dog assessed as degeneration of testicular seminiferous epithelium at 2 to 6 mg/kg,po QD consecutive for 14 days followed by 2 weeks recovery period; assay type: organism-based, Canis lupus familiaris; settings: in vivo, 336 h, dose 2-6 mg/kg, time 14 day; how it was run: as §1

Bromodomain-containing protein 8, sequence (Q9H0E9 whole entry): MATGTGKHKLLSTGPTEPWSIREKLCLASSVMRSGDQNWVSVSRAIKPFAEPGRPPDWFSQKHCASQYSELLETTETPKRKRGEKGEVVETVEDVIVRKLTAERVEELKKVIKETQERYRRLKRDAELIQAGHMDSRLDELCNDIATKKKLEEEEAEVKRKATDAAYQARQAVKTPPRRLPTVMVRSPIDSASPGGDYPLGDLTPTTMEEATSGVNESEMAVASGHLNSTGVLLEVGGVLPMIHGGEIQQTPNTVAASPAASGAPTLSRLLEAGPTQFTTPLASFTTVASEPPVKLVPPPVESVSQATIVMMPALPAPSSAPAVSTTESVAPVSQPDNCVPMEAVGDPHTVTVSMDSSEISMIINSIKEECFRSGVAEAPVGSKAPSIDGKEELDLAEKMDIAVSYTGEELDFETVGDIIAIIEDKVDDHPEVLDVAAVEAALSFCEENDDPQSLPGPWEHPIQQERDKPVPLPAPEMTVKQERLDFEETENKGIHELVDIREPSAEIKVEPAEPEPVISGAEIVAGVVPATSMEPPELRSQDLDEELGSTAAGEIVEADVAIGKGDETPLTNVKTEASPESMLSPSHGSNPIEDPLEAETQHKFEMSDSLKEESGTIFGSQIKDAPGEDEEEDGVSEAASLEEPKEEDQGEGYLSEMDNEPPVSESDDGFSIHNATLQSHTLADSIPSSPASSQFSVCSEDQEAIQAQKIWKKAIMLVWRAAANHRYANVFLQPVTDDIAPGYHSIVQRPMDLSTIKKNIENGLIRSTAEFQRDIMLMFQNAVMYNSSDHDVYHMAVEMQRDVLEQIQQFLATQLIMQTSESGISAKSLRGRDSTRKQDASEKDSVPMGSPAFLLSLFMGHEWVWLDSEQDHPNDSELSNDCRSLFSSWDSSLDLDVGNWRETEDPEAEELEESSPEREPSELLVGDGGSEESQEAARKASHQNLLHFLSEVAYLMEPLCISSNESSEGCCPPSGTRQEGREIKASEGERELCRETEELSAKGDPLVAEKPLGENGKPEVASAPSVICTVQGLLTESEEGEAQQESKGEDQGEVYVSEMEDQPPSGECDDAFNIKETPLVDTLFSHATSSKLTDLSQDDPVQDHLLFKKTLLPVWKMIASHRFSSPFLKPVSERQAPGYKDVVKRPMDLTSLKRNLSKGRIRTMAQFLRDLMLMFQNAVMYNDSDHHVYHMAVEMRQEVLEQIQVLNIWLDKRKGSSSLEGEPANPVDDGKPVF
Histone acetyltransferase KAT2B, sequence (Q92831 whole entry): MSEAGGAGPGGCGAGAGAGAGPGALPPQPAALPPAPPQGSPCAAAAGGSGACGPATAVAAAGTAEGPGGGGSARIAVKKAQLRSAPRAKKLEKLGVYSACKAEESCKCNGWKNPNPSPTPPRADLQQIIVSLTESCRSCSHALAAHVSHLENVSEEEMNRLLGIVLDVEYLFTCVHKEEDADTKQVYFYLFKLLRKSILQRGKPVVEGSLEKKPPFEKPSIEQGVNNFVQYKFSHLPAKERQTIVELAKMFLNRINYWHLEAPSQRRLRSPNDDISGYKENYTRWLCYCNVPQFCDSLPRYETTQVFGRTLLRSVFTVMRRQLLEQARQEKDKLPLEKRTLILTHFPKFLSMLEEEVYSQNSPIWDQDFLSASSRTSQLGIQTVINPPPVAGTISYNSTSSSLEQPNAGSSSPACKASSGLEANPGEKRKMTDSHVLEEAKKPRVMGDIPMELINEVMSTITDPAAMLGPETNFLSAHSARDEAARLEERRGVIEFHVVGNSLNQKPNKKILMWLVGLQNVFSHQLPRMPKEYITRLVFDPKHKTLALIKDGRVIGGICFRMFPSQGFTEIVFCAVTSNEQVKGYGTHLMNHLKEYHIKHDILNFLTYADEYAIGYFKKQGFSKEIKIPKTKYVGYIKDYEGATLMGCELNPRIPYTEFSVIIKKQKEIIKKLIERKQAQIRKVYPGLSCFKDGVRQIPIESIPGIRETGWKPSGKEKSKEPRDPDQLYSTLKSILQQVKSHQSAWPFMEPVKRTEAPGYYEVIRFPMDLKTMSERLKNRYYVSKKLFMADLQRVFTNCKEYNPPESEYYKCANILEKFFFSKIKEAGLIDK
SWI/SNF-related matrix-associated actin-dependent regulator of chromatin subfamily A member 4, sequence (P51532 whole entry): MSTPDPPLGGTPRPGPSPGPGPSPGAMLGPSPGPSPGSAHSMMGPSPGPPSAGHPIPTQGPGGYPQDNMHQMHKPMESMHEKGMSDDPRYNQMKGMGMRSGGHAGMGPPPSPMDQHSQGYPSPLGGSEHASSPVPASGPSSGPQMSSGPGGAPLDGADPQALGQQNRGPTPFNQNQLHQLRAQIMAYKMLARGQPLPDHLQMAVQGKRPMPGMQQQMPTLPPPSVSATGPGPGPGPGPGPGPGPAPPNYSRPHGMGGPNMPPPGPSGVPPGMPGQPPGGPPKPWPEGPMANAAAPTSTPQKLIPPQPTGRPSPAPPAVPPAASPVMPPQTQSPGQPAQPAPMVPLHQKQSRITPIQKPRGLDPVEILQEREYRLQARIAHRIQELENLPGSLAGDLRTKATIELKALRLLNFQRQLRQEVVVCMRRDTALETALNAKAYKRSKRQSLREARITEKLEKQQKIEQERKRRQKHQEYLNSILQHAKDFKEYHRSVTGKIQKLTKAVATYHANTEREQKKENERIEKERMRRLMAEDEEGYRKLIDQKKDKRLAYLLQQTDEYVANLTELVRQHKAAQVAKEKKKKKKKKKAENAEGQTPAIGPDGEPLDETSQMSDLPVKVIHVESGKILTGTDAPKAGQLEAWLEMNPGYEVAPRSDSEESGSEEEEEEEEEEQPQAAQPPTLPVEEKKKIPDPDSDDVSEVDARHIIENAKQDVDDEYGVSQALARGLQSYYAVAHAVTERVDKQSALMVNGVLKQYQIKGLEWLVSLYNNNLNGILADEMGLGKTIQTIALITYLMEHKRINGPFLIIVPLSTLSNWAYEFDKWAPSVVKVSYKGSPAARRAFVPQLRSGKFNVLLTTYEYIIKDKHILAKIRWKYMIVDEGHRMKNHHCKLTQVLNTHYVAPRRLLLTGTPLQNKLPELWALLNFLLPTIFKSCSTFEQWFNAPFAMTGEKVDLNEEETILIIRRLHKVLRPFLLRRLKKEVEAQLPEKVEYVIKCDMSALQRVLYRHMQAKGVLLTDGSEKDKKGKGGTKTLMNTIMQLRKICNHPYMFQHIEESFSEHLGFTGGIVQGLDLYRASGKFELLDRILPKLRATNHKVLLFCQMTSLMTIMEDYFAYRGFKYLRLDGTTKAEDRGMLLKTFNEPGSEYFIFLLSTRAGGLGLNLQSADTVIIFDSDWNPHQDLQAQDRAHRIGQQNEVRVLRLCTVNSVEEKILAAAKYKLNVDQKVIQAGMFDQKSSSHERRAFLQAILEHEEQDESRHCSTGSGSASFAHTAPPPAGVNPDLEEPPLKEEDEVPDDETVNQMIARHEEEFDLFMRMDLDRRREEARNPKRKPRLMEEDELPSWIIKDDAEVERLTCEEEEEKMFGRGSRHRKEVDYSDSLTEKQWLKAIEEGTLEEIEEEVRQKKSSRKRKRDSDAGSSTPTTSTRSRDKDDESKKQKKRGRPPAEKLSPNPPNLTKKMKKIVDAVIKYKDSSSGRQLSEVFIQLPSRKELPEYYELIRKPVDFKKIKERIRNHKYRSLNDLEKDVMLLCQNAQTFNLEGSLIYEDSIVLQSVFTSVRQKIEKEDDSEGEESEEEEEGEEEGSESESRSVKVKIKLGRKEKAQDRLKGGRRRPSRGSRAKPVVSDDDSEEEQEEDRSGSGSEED

IC50 [1]: > 20 µM | Cmax [3]: 2900 nM | AUC(0-inf) [5]: 101 µM·h | Tmax [6]: 1.3 h | clearance [7]: 1.83 mL/min/kg | fCmax [8]: 0.3 µM | fraction unbound [9]: 0.03 | IC50 [11]: > 15 µM | AUC at 24 h [12]: 49 µM·h | CL free [15]: 283 mL/min/kg | IC50 [16]: > 20 µM | IC50 [17]: > 20 µM | Vd [19]: 1.2 L/kg | IC50 [20]: > 20 µM | predicted hepatic clearance [21]: 20 mL/min/kg
Compound: Cc1noc2c1-c1ccccc1C(c1ccc(Cl)cc1)=N[C@H]2CC(N)=O [PELABRESIB]
inhibition in vivo at 30 mg/kg (MV4-11 [2]): 41% | Activity [4]: Toxic | Activity [10]: Toxic | Activity [13]: Non-Toxic | Activity [14]: Toxic | inhibition (MV4-11 [18]): inactive | Activity [22]: Toxic
